These results are taken from article PMC3702173 (Circulation research, 2013).

One data set relates to HUVEC. Briefly: Transendothelial transport. The format is cell-based, human. Particulars: for Effect on transendothelial LL37 transportation: pretreatment of HUVEC with inhibitor or enzyme.
The subject of data set [1] is classical CD14^++CD16^− monocytes. The format is cell-based, human. Particulars: for Monocyte adhesion to P-selectin/ICAM-1 or P-selectin/VCAM-1: substance coimmobilized, LL37/MCP1 n=8, mLL37 n=3.
Data set [2] relates to classical monocytes (Ly6C^+). The format is in vivo, mouse.
The test system of data set [3] is endothelium (baso-apical transport of CRAMP). The format is in vivo, mouse. To be noted: n=4. An outline of the steps:
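Neutropenic Darc−/− mice (1A8, 50µg/mouse i.p., 8h before stimuli) were injected intrascrotally with TNF (50ng, 4h) plus CRAMP (1µg). Fluorescent beads conjugated with anti-CRAMP antibody were then injected, and immobilised luminal beads were counted by intravital microscopy; n=4.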

Data set [4] has as its system murine monocytes (ICAM-1 or VCAM-1 binding). The format is cell-based, mouse. To be noted: PMA 50ng/ml, MCP-1 50ng/ml, CRAMP 1µg/ml; ICAM-1-Fc or VCAM-1-Fc; n=5. An outline of the steps: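 Mouse peripheral leukocytes exposed to PMA (50ng/ml), MCP-1 (50ng/ml) or CRAMP (1µg/ml) with ICAM-1-Fc or VCAM-1-Fc plus anti-Fc antibody; monocyte subsets gated by CD45, CD11b, CD115 and Gr1 staining; ligand binding read by flow cytometry; n=5.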

A further data set concerns classical monocytes. Description: Classical monocyte accumulation in peritoneum upon stimulation with TNF. The format is in vivo, mouse. Particulars: CRAMP-deficient mice, local application of CRAMP, unpublished data.
The next data set has as its system non-classical monocytes. To be noted: mouse cremaster muscle in vivo. An outline of the steps:
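Cx3cr1egfp/WT mice, either with intact white cell count or made neutropenic with 1A8 (50µg i.p., 12h before), got TNF (50ng, 12h) intrascrotally. Anti-Ly6C (1µg i.v.) separated subsets, with non-classical monocytes GFP+ only. Cremaster adhesion was quantified by intravital microscopy; n=6.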

The test system of data set [5] is activated CD11b and VLA4 (β1- and β2-integrins) on monocytes. Description: Integrin activation. The format is cell-based, human. Particulars: LL37 1µg/ml; for Integrin activation on non-classical CD14^+CD16^++ monocytes: MCP-1 50ng/ml, Online Figure V.
Data set [6] concerns human non-classical CD14^+CD16^++ monocytes. The format is cell-based. To be noted: LL37 (1µg) deposited 15 min prior to perfusion; TNF-activated HUVEC; n=6. An outline of the steps: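 Human non-classical CD14+CD16++ monocytes perfused in a flow chamber over HUVEC monolayers activated with TNF (20ng, 12h); LL37 (1µg) deposited on the monolayer 15 min before perfusion; adherent cells counted; n=6.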

For data set [7], the system named is endothelial adhesion molecules on HUVEC. Briefly: Expression of endothelial adhesion molecules on HUVEC. The format is cell-based, human. Particulars: treatment of HUVEC with LL37.
The test system of data set [8] is P2X7. Briefly: Surface plasmon resonance, receptor proteoliposomes on immobilized LL37. The format is binding. Particulars: LL37 immobilized on CM4 chip; receptor-containing proteoliposomes; not shown.
The next data set has as its system DARC. Briefly: Interaction of DARC and LL37. The format is binding. Particulars: Online Figure IV.
The test system of another data set is FPR2. To be noted: ref [6]; cited from earlier work.
The subject of a further data set is monocytes. To be noted: ref [40]; cited from earlier work.
The subject of data set [9] is P2X7. To be noted: LPS-primed monocytes; via P2X7; ref [41]; cited from earlier work.
Data set [10] deals with various T-cells, smooth muscle cells, and epithelial cells. To be noted: ref [44], [45]; cited from earlier work.
For another data set, the system named is neutrophils. Particulars: ref [24]; cited from earlier work.

“Also recorded” adds a separate entry of the source. Some results are limits rather than exact numbers.

For `C=C1[C@@H](C)[C@H]2[C@H](Cc3ccccc3)NC(=O)[C@]23OC(=O)/C=C/[C@H](O)CCC[C@@H](C)C/C=C/[C@H]3[C@@H]1O` [cytochalasin B], in the data set on HUVEC (n=6), the “Effect on transendothelial LL37 transportation” value is “abrogated”.

Take `Cc1ccc2c(c1)C1(CCN(CCc3nc(-c4ccccc4)oc3C)CC1)OC(=O)N2` [RS504393, reference compound]: the “Effect on MCP1-mediated monocyte adhesion” value in [1] (RS504393 1µM, P-selectin/ICAM-1 or P-selectin/VCAM-1, n=8) was “blocked”.

Regarding CRAMP, the “Adhesion of classical monocytes in Cramp^−/− mice” value in [2] (Cramp^−/− mice, intrascrotal TNF with CRAMP 1µg vs TNF alone, n=5) was “restored the defect in Cramp^−/− mice; also recorded: restores adhesion of classical monocytes”. Further, in data set [2] (mouse cremaster muscle in vivo), the “Adhesion of classical monocytes, overall statement, mouse cremaster” value is given as “induce adhesion of classical monocytes”. In addition, in data set [2] (neutropenic Fpr1^−/− mice, TNF and CRAMP 1µg, n=6), the “Adhesion of classical monocytes in Fpr1^−/− mice” value is given as “resulted in increased adhesion in Fpr1^−/− mice”. In addition, the “Adhesion of classical monocytes in Fpr2^−/− mice” value in data set [2] (neutropenic Fpr2^−/− mice, TNF and CRAMP 1µg, n=6) is given as “this response was not observed in Fpr2^−/− mice”. Moreover, the “Transportation of CRAMP across endothelium in Darc^−/− mice” value in data set [3] (neutropenic Darc^−/− mice, TNF 50ng, 4h, and CRAMP 1µg intrascrotal) was “maintained in Darc^−/− mice”. For the same compound, the “Luminal CRAMP in WT mice” value in [3] (neutropenic WT mice, TNF 50ng and CRAMP 1µg intrascrotal) is reported as “luminal CRAMP was detected 4h after intrascrotal CRAMP injection”. Also, in data set [4], the “ICAM-1 and VCAM-1 binding to classical monocytes” value (from here on “ICAM-1 and VCAM-1 binding”) was “increased binding of ICAM-1 or VCAM-1; also recorded: enhances ICAM-1 and VCAM-1 binding to classical monocytes”. For the same compound, the “Accumulation of classical monocytes into peritoneum” value with classical monocytes is listed as “rescued by local application of CRAMP”. Besides, the “Adhesion of non-classical monocytes, mouse cremaster” value in the data set on non-classical monocytes is on record as “not of non-classical monocytes”.

In the case of `CCCCCCCCCCCCCC(=O)O[C@@H]1[C@@H](C)[C@@]2(O)[C@@H](C=C(CO)C[C@]3(O)C(=O)C(C)=C[C@@H]23)[C@@H]2C(C)(C)[C@]12OC(C)=O` [PMA, phorbol-12-myristate-13-acetate, reference compound], in [4], the “ICAM-1 and VCAM-1 binding” value is listed as “increased binding of ICAM-1 or VCAM-1”.

As to boc-PLPLP, the “Effect on transendothelial LL37 transportation” value with HUVEC (n=6) is reported as “did not impact on transendothelial LL37 transportation”.

Regarding `COc1cc2c(c(OC)c1OC)-c1ccc(OC)c(=O)cc1[C@@H](NC(C)=O)CC2` [colchicine], the “Effect on transendothelial LL37 transportation” value in the data set on HUVEC (n=6) is “abrogated”.

Take `O=C(Nc1ccc([N+](=O)[O-])cc1O)Nc1ccccc1Br` [SB225002]: the “Effect on transendothelial LL37 transportation” value in the data set on HUVEC (n=6) was “did not impact on transendothelial LL37 transportation”.

As to `Cc1ccc(C(=O)Nc2ccc(S(=O)(=O)O)c3cc(S(=O)(=O)O)cc(S(=O)(=O)O)c23)cc1NC(=O)c1cccc(NC(=O)Nc2cccc(C(=O)Nc3cc(C(=O)Nc4ccc(S(=O)(=O)O)c5cc(S(=O)(=O)O)cc(S(=O)(=O)O)c45)ccc3C)c2)c1` [suramin], the “Effect on transendothelial LL37 transportation” value with HUVEC (n=6) is recorded as “did not impact on transendothelial LL37 transportation”.

As to `CCCCOc1ccc(C(=O)NN2C(=O)c3ccccc3NC2c2ccc(O)cc2)cc1` (stereo not shown) [quin-C7, reference compound], in [5] (quin-C7 1µM, U73122 100nM, classical monocytes, n=4), the “Effect on LL37-induced integrin activation” value is “fully abrogated integrin activation induced by LL37”.

Turning to `CCCCC[C@@H](O)[C@H]1C(=O)O[C@H](C)[C@@H](O)/C=C/C=C/C=C/C=C/C=C(\C)[C@@H](O)C[C@H](O)C[C@H](O)C[C@H](O)C[C@H](O)C[C@H](O)C[C@@H]1O` [filipin], the “Effect on transendothelial LL37 transportation” value in the data set on HUVEC (n=6) is recorded as “clear-cut decreases of LL37 transcytosis”.

In the case of “MCP1: classical chemokine, CCR2 ligand (CCL2/MCP-1)”, the “Monocyte adhesion to P-selectin/ICAM-1 or P-selectin/VCAM-1” value in [1] is recorded as “strongly enhanced monocyte adhesion”. The “Integrin activation on non-classical CD14^+CD16^++ monocytes” value in data set [5] is on record as “not on non-classical CD14^+CD16^++ monocytes”. The “ICAM-1 and VCAM-1 binding” value in data set [4] is reported as “increased binding of ICAM-1 or VCAM-1”.

Consider “LL37: human cathelicidin; linear peptide; FITC-labelled form used in transport experiment”, for which the “Adhesion of non-classical monocytes, in vitro flow chamber” value in [6] is reported as “not of non-classical monocytes”. Also, the “Effect on expression of endothelial adhesion molecules” value in [7] is “did not impact on expression of endothelial adhesion molecules”. The “Transendothelial LL37 transportation at 4°C” value in the data set with HUVEC (4 °C, n=6) is “abrogated at 4 °C”. For the same compound, in the data set on HUVEC (time course, antibody-stained surface-bound LL37), the “Time until LL37 accumulation on HUVEC surface” value is listed as not below 2 h. The “Binding to P2X7” value in the data set on P2X7 [8] is “no interaction with LL37”. In the data set with DARC, the “Interaction with DARC” value is “could not detect an interaction between DARC and LL37”. Besides, the “Monocyte adhesion to P-selectin/ICAM-1 or P-selectin/VCAM-1” value in [1] is on record as “strongly enhanced monocyte adhesion”. Moreover, the “Integrin activation on non-classical CD14^+CD16^++ monocytes” value in data set [5] is on record as “not on non-classical CD14^+CD16^++ monocytes”. In addition, the “Effect of serum on direct chemotactic activity” value with FPR2 is listed as “not affected by serum”. In addition, the “Production and release of IL8” value with monocytes is “induces the production and release of IL8 from monocytes”. Further, the “Processing and release of IL-1 β” value in the data set with P2X7 [9] was “induced processing and release of the potent cytokine IL-1 β”. In addition, the Apoptosis result in [10] was “promotes apoptosis in various T-cells, smooth muscle cells, and epithelial cells”. Besides, the “Apoptotic cell death in neutrophils” value in the data set on neutrophils is “inhibit apoptotic cell death in neutrophils”.
